Laboratory results published in ChEMBL document CHEMBL4038305, “Benzoxaborole Antimalarial Agents. Part 5. Lead Optimization of Novel Amide Pyrazinyloxy Benzoxaboroles and Identification of a Preclinical Candidate” (J Med Chem, 2017).

Experiments:
Plasmodium falciparum [1] = experiment: Antimalarial activity against chloroquine-resistant Plasmodium falciparum W2 infected in human erythrocytes after 48 hrs by YOYO-1 dye based flow cytometric analysis; type: functional, cell-based; conditions: W2, 48 h
Procedure, shortened: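 P. falciparum W2 cultures were exposed to the compound for 48 h, with artemisinin and chloroquine as reference controls. IC50 was taken from two independent replicates.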

Plasmodium falciparum [2] = experiment: Antimalarial activity against chloroquine-sensitive Plasmodium falciparum 3D7 infected in human erythrocytes assessed as reduction in [3H]-hypoxanthine incorporation preincubated for 24 hrs followed by [3H]-hypoxanthine addition measured after 24 hrs by scintillation counting method; type: functional, cell-based
Procedure, shortened: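 P. falciparum 3D7 cultures were exposed to the compound for 48 h, with atovaquone as the reference control. IC50 was taken from three replicates.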

Row | Compound | IC50 (Plasmodium falciparum [1]) | IC50 (Plasmodium falciparum [2])
1 | Cc1c(Oc2cnc(C(=O)N[C@H](CO)C3CC3)cn2)ccc2c1B(O)OC2 | 643 nM | 1090 nM
2 | CCC[C@@H](NC(=O)c1cnc(Oc2ccc3c(c2C)B(O)OC3)cn1)C(C)(C)O | 260 nM | 553 nM
3 | Cc1c(Oc2cnc(C(=O)NC(C)(C)CO)cn2)ccc2c1B(O)OC2 | 290 nM | 425 nM
4 | CC[C@@H](NC(=O)c1cnc(Oc2ccc3c(c2C)B(O)OC3)cn1)C(C)(C)O | 91.8 nM | 222 nM
5 | Cc1c(Oc2cnc(C(=O)N[C@H](CO)CCC(F)(F)F)cn2)ccc2c1B(O)OC2 | 352 nM | 959 nM
6 | Cc1c(Oc2cnc(C(=O)N[C@@H](CO)C3CC3)cn2)ccc2c1B(O)OC2 | 492 nM | 587 nM
7 | Cc1c(Oc2cnc(C(=O)N[C@@H](C)CO)cn2)ccc2c1B(O)OC2 | 844 nM | 808 nM
8 | Cc1c(Oc2cnc(C(=O)N3CCNC[C@H]3CO)cn2)ccc2c1B(O)OC2 | 98.2 nM | 171 nM
9 | Cc1c(Oc2cnc(C(=O)N[C@H](C)C(C)(C)O)cn2)ccc2c1B(O)OC2 | 265 nM | 374 nM
10 | Cc1c(Oc2cnc(C(=O)N[C@H](CO)C(C)C)cn2)ccc2c1B(O)OC2 | 774 nM | 1990 nM
11 | CCCC[C@H](CO)NC(=O)c1cnc(Oc2ccc3c(c2C)B(O)OC3)cn1 | 84.9 nM | 215 nM
12 | Cc1c(Oc2cnc(C(=O)N[C@@H]3CCC[C@H]3O)cn2)ccc2c1B(O)OC2 | 133 nM | 245 nM
13 | Cc1c(Oc2cnc(C(=O)NC(C)C(C)O)cn2)ccc2c1B(O)OC2 (centres undefined) | 513 nM | 1460 nM
14 | CCC[C@H](CO)N(C)C(=O)c1cnc(Oc2ccc3c(c2C)B(O)OC3)cn1 | 48.1 nM | 252 nM
15 | Cc1c(Oc2cnc(C(=O)N(C)CCO)cn2)ccc2c1B(O)OC2 | 262 nM | 437 nM
16 | CSC[C@H](CO)NC(=O)c1cnc(Oc2ccc3c(c2C)B(O)OC3)cn1 | 37 nM | 74 nM
17 | Cc1c(Oc2cnc(C(=O)N[C@@H](CO)CS(C)(=O)=O)cn2)ccc2c1B(O)OC2 | 180 nM | 472 nM
18 | CCC[C@H](NC(=O)c1cnc(Oc2ccc3c(c2C)B(O)OC3)cn1)C(C)(C)O | 129 nM | 217 nM
19 | CC[C@@H](CO)NC(=O)c1cnc(Oc2ccc3c(c2C)B(O)OC3)cn1 | 704 nM | 801 nM

Row | Compound | IC50 (Plasmodium falciparum [1]) | IC50 (Plasmodium falciparum [2])
20 | Cc1c(Oc2cnc(C(=O)N(CCO)CCO)cn2)ccc2c1B(O)OC2 | 328 nM | 184 nM
21 | CCC[C@@H](CO)NC(=O)c1cnc(Oc2ccc3c(c2C)B(O)OC3)cn1 | 297 nM | 715 nM
22 | COCCNC(=O)c1cnc(Oc2ccc3c(c2C)B(O)OC3)cn1 | 788 nM | 644 nM
23 | Cc1c(Oc2cnc(C(=O)N[C@H](C)CO)cn2)ccc2c1B(O)OC2 | 944 nM | 848 nM
24 | Cc1c(Oc2cnc(C(=O)NCC(C)(C)O)cn2)ccc2c1B(O)OC2 | 334 nM | 554 nM
25 | Cc1c(Oc2cnc(C(=O)N[C@H]3CCC[C@@H]3O)cn2)ccc2c1B(O)OC2 | 149 nM | 537 nM
26 | Cc1c(Oc2cnc(C(=O)N3CCNC[C@@H]3CO)cn2)ccc2c1B(O)OC2 | 103 nM | 151 nM
27 | Cc1c(Oc2cnc(C(=O)N[C@@H](CO)c3ccccc3)cn2)ccc2c1B(O)OC2 | 103 nM | 161 nM
28 | Cc1c(Oc2cnc(C(=O)N[C@H](CO)CC(F)(F)F)cn2)ccc2c1B(O)OC2 | 350 nM | 31 nM
29 | Cc1c(Oc2cnc(C(=O)NCC(C)O)cn2)ccc2c1B(O)OC2 (centres undefined) | 1280 nM | 1100 nM
30 | CC[C@H](NC(=O)c1cnc(Oc2ccc3c(c2C)B(O)OC3)cn1)C(C)(C)O | 279 nM | 829 nM
31 | Cc1c(Oc2cnc(C(=O)N[C@@H](C)C(C)(C)O)cn2)ccc2c1B(O)OC2 | 202 nM | 327 nM
32 | Cc1c(Oc2cnc(C(=O)N[C@@H](CO)CCC(F)(F)F)cn2)ccc2c1B(O)OC2 | 230 nM | 480 nM
33 | Cc1c(Oc2cnc(C(=O)N3CCC(C)(O)C3)cn2)ccc2c1B(O)OC2 (centres undefined) | 139 nM | 314 nM
34 | COC[C@H](CO)NC(=O)c1cnc(Oc2ccc3c(c2C)B(O)OC3)cn1 | 455 nM | 796 nM
35 | Cc1c(Oc2cnc(C(=O)NC3(CO)CC3)cn2)ccc2c1B(O)OC2 | 2010 nM | 1500 nM
36 | Cc1c(Oc2cnc(C(=O)N[C@@H](CO)Cc3ccccc3)cn2)ccc2c1B(O)OC2 | 115 nM | 505 nM
37 | Cc1c(Oc2cnc(C(=O)N[C@@H]3CCC[C@@H]3O)cn2)ccc2c1B(O)OC2 (relative stereo) | 292 nM | 181 nM
